Measured values from ChEMBL document CHEMBL4480426, “Novel multi-target directed ligands based on annelated xanthine scaffold with aromatic substituents acting on adenosine receptor and monoamine oxidase B. Synthesis, in vitro and in silico studies” (Bioorg Med Chem, 2019).

Columns and labels:
Adenosine receptor A1 = target: T1, Adenosine receptor A1 (Homo sapiens, UniProt P30542); test: Displacement of [3H]CCPA from recombinant human adenosine A1 receptor expressed in CHO cells; assay type: cell-based
T1 sequence (P30542 whole entry): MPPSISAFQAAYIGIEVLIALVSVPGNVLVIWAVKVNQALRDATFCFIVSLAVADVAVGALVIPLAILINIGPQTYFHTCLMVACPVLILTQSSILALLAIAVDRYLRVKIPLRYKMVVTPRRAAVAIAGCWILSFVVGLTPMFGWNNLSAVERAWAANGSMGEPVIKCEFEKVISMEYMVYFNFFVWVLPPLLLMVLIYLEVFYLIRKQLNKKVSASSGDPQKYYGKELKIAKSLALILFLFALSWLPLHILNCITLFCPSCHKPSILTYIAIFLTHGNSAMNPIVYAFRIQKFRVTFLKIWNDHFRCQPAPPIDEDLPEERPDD

[1] = target: T2, Adenosine receptor A1 (Homo sapiens) (UniProt P30542); test: Displacement of [3H]CCPA from recombinant human adenosine A1 receptor expressed in CHO cells at 1 uM relative to control; assay type: cell-based
T2 sequence (whole entry): T1 sequence (P30542 whole entry)
Procedure, shortened: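 Purchased membranes of CHO cells expressing human A1 ([3H]CCPA) or human A3 ([3H]PSB-11). A single high compound concentration is screened first; for potent compounds, full inhibition curves spanning 3 orders of magnitude. At least three independent experiments.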

Adenosine receptor A3 = target: T3, Adenosine receptor A3 (Homo sapiens, UniProt P0DMS8); test: Displacement of [3H]PSB11 from recombinant human adenosine A3 receptor expressed in CHO cells; assay type: cell-based
T3 sequence (P0DMS8 whole entry): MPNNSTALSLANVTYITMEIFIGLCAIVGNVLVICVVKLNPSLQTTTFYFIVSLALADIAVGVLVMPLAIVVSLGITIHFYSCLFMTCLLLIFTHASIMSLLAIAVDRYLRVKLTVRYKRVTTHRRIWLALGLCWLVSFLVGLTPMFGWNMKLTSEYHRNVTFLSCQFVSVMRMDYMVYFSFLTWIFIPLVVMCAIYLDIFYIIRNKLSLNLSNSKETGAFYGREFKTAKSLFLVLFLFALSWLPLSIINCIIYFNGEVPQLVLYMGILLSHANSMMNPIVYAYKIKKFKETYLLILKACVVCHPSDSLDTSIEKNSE

[2] = target: T4, Amine oxidase [flavin-containing] A (Homo sapiens, UniProt P21397); test: Inhibition of recombinant human MAOA expressed in baculovirus infected BTI insect cells using p-tyramine as substrate preincubated for 30 mins followed by substrate addition and measured over 45 mins by horseradish peroxidase-Amplex Red-coupled fluorometric assay
T4 sequence (P21397 whole entry): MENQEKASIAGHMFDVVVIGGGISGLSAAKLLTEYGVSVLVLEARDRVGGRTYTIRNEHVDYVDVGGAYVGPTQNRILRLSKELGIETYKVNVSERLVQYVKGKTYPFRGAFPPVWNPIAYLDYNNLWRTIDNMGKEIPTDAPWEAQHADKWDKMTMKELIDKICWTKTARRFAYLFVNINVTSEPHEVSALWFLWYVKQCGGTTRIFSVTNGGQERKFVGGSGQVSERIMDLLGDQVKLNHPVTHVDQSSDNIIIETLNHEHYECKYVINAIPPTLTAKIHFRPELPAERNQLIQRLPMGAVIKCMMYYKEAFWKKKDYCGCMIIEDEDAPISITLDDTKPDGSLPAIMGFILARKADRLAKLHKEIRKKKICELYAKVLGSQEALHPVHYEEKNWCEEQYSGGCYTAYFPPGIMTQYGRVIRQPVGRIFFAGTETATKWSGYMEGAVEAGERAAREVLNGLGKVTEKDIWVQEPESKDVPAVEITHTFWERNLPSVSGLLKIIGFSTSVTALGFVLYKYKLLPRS
Procedure, shortened: (§1)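 Human recombinant MAO-A or MAO-B enzyme. Activity detected fluorometrically with the Amplex Red monoamine oxidase assay.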

[3] = target: T5, Amine oxidase [flavin-containing] B (Homo sapiens, UniProt P27338); test: Inhibition of recombinant human MAOB expressed in baculovirus infected BTI insect cells using p-tyramine as substrate preincubated for 30 mins followed by substrate addition and measured over 45 mins by horseradish peroxidase-Amplex Red-coupled fluorometric assay; procedure, shortened: as §1
T5 sequence (P27338 whole entry): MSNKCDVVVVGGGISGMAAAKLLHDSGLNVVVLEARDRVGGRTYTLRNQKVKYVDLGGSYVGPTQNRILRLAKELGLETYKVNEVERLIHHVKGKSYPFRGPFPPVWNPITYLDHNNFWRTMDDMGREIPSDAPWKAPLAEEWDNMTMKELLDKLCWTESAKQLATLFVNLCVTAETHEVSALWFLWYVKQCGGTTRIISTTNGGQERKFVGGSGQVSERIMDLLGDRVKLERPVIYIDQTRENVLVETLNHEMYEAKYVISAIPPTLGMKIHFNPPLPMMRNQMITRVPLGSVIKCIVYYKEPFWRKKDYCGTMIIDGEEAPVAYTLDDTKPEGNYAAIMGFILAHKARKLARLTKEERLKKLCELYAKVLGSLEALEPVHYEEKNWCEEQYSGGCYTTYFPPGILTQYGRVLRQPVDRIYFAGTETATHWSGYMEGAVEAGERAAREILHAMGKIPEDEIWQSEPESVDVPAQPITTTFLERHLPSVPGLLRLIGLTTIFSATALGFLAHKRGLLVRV

[4] = Antioxidant activity assessed as increase in total ferric ion reducing activity at 1000 uM using FeCl3.6H2O and TPTZ incubated for 10 mins under dark condition by FRAP assay relative to control; assay type: functional; set-up: scale not given: the % may be the effect or the level left
Procedure, shortened: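 FRAP reagent made by mixing 10 parts 300 mM acetate buffer pH 3.6, 1 part 10 mM TPTZ in 40 mM HCl and 1 part 20 mM FeCl3·6H2O. Reagent mixed with compound solution, 10 min at room temperature in the dark. Ferrous-TPTZ complex read at 593 nm. Result is absorbance increase versus solvent sample. FeSO4·7H2O standard curve, 37.5–1200 μM.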

Brain = test: Antioxidant activity in rat brain homogenate assessed as inhibition of FeCl2/ascorbic acid-induced lipid peroxidation by measuring reduction in TBARS level at 1000 uM preincubated for 5 mins followed by FeCl2/ascorbic acid addition and measured after 30 mins relative to control; assay type: functional, tissue-based; set-up: scale not given: the % may be the effect or the level left
Procedure, shortened: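 Rat brain homogenate in 0.9% saline, 10 mg tissue/ml, preincubated 5 min at 37 °C with compound or vehicle. Peroxidation started with 0.5 mM FeCl2 plus 2 mM ascorbic acid (added-solution concentrations). After 30 min, stopped with 0.2% BHT. Thiobarbituric acid reagent added, heated 15 min in boiling water, TBARS extracted into n-butanol and read at 532 nm. Carvedilol as reference.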

Ki (Adenosine receptor A1): > 1000 nM
inhibition [1]: 21%
Ki (Adenosine receptor A3): > 1000 nM
IC50 [2]: > 1000 nM
IC50 [3]: 83 nM
SMILES: Cn1c(=O)c2c(nc3n2CCCCN3Cc2ccc(Cl)c(Cl)c2)n(C)c1=O
Activity [4]: 0.59%
Activity (Brain): 16.6%
